Test results as given in PMC12062833 (RSC Medicinal Chemistry, 2025).
≈ marks a conversion by molar mass, not a printed value. Entries after “also recorded” stand apart in the source; their conditions may differ.

How the values were obtained:
[1] = tested on: Staphylococcus aureus (ATCC 25923); assay: Antibacterial MIC, macrodilution method, S. aureus; format: cell-based; settings: ATCC25923, read-out: MIC S. aureus
How it was run: (§1)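 CLSI M07-A9 tube macrodilution. Strains were grown overnight on nutrient agar at 37 °C, and colonies were suspended in Mueller-Hinton broth. Inoculum was 1 × 10^6 per mL (5 × 10^5 per mL in test). DMSO stock was 5120 μg/mL. Final concentrations were 256 to […] in 2 mL. Tubes were incubated at 37 °C for 16–20 h. Controls were inoculum with and without 1% DMSO, and broth alone.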

[2] = tested on: Pseudomonas aeruginosa (ATCC 9027); assay: Antibacterial MIC, macrodilution method, P. aeruginosa; format: cell-based; settings: ATCC9027, read-out: MIC P. aeruginosa
How it was run: as §1

[3] = tested on: Capan-1 pancreatic adenocarcinoma cells; assay: Antiproliferative assay; format: cell-based; settings: Homo sapiens, CAPAN-1, 72 h, read-out: IC50 Capan-1
How it was run: (§2)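 Adherent lines were seeded at 500 (Capan-1), 1000 (LN-229, HCT-116) or 1500 (NCI-H460) cells/well and dosed after overnight incubation. Suspension lines were seeded at 2500 (HL-60, K-562, Z-138) or 5500 (DND-41) cells/well directly onto compound. Seven 5-fold concentrations ran from 100 to 0.006 μM for 72 h. Viability was read as MTS absorbance at 490 nm after 3 h, and IC50 was derived from OD values. Two independent experiments.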

[4] = tested on: K-562 chronic myeloid leukemia cells; assay: Antiproliferative assay; format: cell-based; settings: Homo sapiens, K562, 72 h, read-out: IC50 K-562
How it was run: as §2

[5] = tested on: LN-229 glioblastoma cells; assay: Antiproliferative assay; format: cell-based; settings: Homo sapiens, LN-229, 72 h, read-out: IC50 LN-229
How it was run: as §2

[6] = tested on: NCI-H460 non-small cell lung cancer cells; assay: Antiproliferative assay; format: cell-based; settings: Homo sapiens, NCI-H460, 72 h, read-out: IC50 NCI-H460
How it was run: as §2

[7] = tested on: HL-60 acute myeloid leukemia cells; assay: Antiproliferative assay; format: cell-based; settings: Homo sapiens, HL-60, 72 h, read-out: IC50 HL-60
How it was run: as §2

[8] = tested on: Escherichia coli (ATCC 25922); assay: Antibacterial MIC, macrodilution method, E. coli; format: cell-based; settings: ATCC25922, read-out: MIC E. coli
How it was run: as §1

[9] = tested on: HCT-116 colon carcinoma cells; assay: Antiproliferative assay; format: cell-based; settings: Homo sapiens, HCT-116, 72 h, read-out: IC50 HCT-116
How it was run: as §2

[10] = tested on: Klebsiella pneumoniae (ATCC 27736); assay: Antibacterial MIC, macrodilution method, K. pneumoniae; format: cell-based; settings: ATCC27736, read-out: MIC K. pneumoniae
How it was run: as §1

[11] = tested on: Z-138 non-Hodgkin's lymphoma cells; assay: Antiproliferative assay; format: cell-based, human; settings: read-out: IC50 Z-138; 72 h incubation, two independent experiments
How it was run: as §2

salmon sperm DNA = assay: Fluorescent intercalator displacement; format: binding; settings: tested at 250, 100 and 40 μM; result in words
How it was run: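 Competitive fluorescence-polarization displacement. Acridine orange (50 nM) and salmon sperm DNA (6 μg/mL) were mixed with test compound at 250, 100 or 40 μM in HEN buffer (10 mM HEPES pH 7.5, 1 mM EDTA, 100 mM NaCl). Mixtures stood 20 min in the dark. mP was normalized to the DMSO control, with mitoxantrone (10 μM) as positive control.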

[12] = tested on: eight human tumor cell lines; assay: Antiproliferative assay, span over the panel of tumor cell lines; format: cell-based; settings: 72 h, read-out: IC50 range across tested tumor cell lines
How it was run: as §2

PBMC from healthy donors = assay: Cytotoxicity test on normal peripheral blood mononuclear cells; format: cell-based, human; settings: PBMC of two healthy donors, 72 h, result in words
[13] = tested on: Enterococcus faecalis (ATCC 29212); assay: Antibacterial MIC, macrodilution method, E. faecalis; format: cell-based; settings: MHB, 37 °C

SMILES	MIC [1] [µg/mL]	MIC [2] [µg/mL]	IC50 [3] [µM]	IC50 [4] [µM]	IC50 [5] [µM]	IC50 [6] [µM]	IC50 [7] [µM]	MIC [8] [µg/mL]	IC50 [9] [µM]	MIC [10] [µg/mL]	IC50 [11] [µM]	DNA intercalation (acridine orange displacement, fluorescence polarization) (salmon sperm DNA)	IC50 [12] [µM]	Impact on viability of normal PBMC (MTS) (PBMC from healthy donors; 100 to 0.006 μM)	Dead and apoptotic PBMC (propidium iodide, caspase 3/7, IncuCyte) (PBMC from healthy donors)	MIC E. faecalis [13] [µg/mL]
O=C(COc1ccc(-c2nc3ccc(Cl)cc3[nH]2)cc1F)N1CCOCC1 [Compound 25, 2-(4-(6-Chloro-1H-benzo[d]imidazol-2-yl)-2-fluorophenoxy)-1-morpholinoethan-1-one]	> 256	> 256	> 100	> 100	> 100	> 100	> 100	> 256	> 100	> 256	≥ 64.8					
CCN(CC)CCOc1ccc(-c2nc3ccc(Cl)cc3[nH]2)cc1F [Compound 23, 2-(4-(6-Chloro-1H-benzo[d]imidazol-2-yl)-2-fluorophenoxy)-N,N-diethylethan-1-amine]	256 (≈ 707 µM)	> 256	2.2 ± 0.5	2 ± 0.7	5 ± 1.3	2.3 ± 0.8	4.4 ± 0.5	256 (≈ 707 µM)	9.4 ± 1.2	> 256		scored best in the binding assay	2 to 9.4	Only at the highest tested concentration (100 μM), there was an impact on the viability of these normal cells	caused apoptosis in normal cells only at the highest applied concentration of 100 μM; also recorded: an increase in the number of dead and apoptotic cells was observed at 100 μM	
O=C(COc1ccc(-c2nc3ccc(Cl)cc3[nH]2)cc1)N1CCOCC1 [Compound 17, 2-(4-(6-Chloro-1H-benzo[d]imidazol-2-yl)phenoxy)-1-morpholinoethan-1-one]	> 256	> 256	28.5 ± 4.4	> 100	> 100	> 100	> 100	> 256	> 100	> 256						0.5 (≈ 1.34 µM)
Clc1ccc2nc(-c3ccc(OCCN4CCOCC4)cc3)[nH]c2c1 [Compound 16, 4-(2-(4-(6-Chloro-1H-benzo[d]imidazol-2-yl)phenoxy)ethyl)morpholine]	64 (≈ 179 µM)	> 256	45 ± 5.1	37.3 ± 3.9	> 100	> 100	51.6 ± 1.5	256 (≈ 715 µM)	> 100	> 256			37.3 to 79.8			0.25 (≈ 0.699 µM)
Fc1cc(-c2nc3ccc(Cl)cc3[nH]2)ccc1OCCN1CCOCC1 [Compound 24, 4-(2-(4-(6-Chloro-1H-benzo[d]imidazol-2-yl)-2-fluorophenoxy)ethyl)morpholine]	> 256	> 256	> 100	> 100	> 100	> 100	> 100	> 256	> 100	> 256	≥ 80.5					
O=C(COc1ccc(-c2nc3ccc(F)cc3[nH]2)cc1F)N1CCOCC1 [Compound 27, 2-(2-Fluoro-4-(6-fluoro-1H-benzo[d]imidazol-2-yl)phenoxy)-1-morpholinoethan-1-one]	> 256	> 256	> 100	> 100	> 100	> 100	> 100	> 256	> 100	> 256		exhibit clear intercalating properties				
